The record followed here is publication PMC8148061 (Acta Pharmaceutica Sinica. B, 2020).

Where two headings read alike, the source gives them in different places.

For experiment [1], the system named is K562. Put plainly: Antiproliferation cell assay. It counts as cell-based, human. As to conditions: read-out: Cellular inhibition IC50 K562. Summed up: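 K562 (ATCC) cells were grown in RPMI-1640 with 10% FBS, penicillin, streptomycin and 2 mmol/L glutamine at 37 °C in humidified CO2. Log-phase cells were seeded at ~3000/well, rested overnight, then exposed to test compound or vehicle for 72 h (10 mmol/L DMSO stocks). CCK-8 was read as OD450−OD650, with viability normalised to no-cell blank and vehicle wells. IC50 came from concentration–response curve fitting, mean ± SD.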

The test system of experiment [2] is Ba/F3 Bcr-Abl^WT. Put plainly: Antiproliferation cell assay. It counts as cell-based. As to conditions: read-out: Cellular inhibition IC50 Ba/F3 Bcr-Abl^WT.
Experiment [3] concerns the target Bcr-Abl^T315I (Homo sapiens, UniProt P00519+P11274, T315I). Put plainly: Western blot degradation study in Ba/F3 cells expressed Bcr-Abl^T315I. It counts as cell-based. Conditions: 24 h treatment, Western blot.
Experiment [4] concerns Ba/F3 Bcr-Abl^T315I. The experiment can be described thus: Antiproliferation cell assay. Conditions: read-out: Cellular inhibition IC50 Ba/F3 Bcr-Abl^T315I. It counts as cell-based.

On to “3-((1H-Pyrazolo[3,4-b]pyridin-5-yl)ethynyl)-N-(4-((4-(13-((2-(2,6-dioxopiperidin-3-yl)-1,3-dioxoisoindolin-4-yl)amino)-13-oxotridecyl)piperazin-1-yl)methyl)-3-(trifluoromethyl)phenyl)-4-methylbenzamide [7s]”, for which the IC50 was determined as 57.8 ± 19.5 nM in experiment [1] (72 h, CCK-8, mean ± SD); 61 ± 1.7 nM in experiment [2] (72 h, CCK-8, mean ± SD); 114 ± 29.9 nM in experiment [4] (72 h, CCK-8, mean ± SD). Moreover, in experiment [3], the “DR against Ba/F3 Bcr-Abl^T315I (%) 100 nmol/L” value (“DR … (%) 100 nmol/L” below) was −7.20%. The “DR against Ba/F3 Bcr-Abl^T315I (%) 300 nmol/L” value (“DR … (%) 300 nmol/L” below) in experiment [3] worked out at 45.61%.

On to `Cc1ccc(C(=O)Nc2ccc(CN3CCN(CCOCCOCCC(=O)Nc4cccc5c4CN(C4CCC(=O)NC4=O)C5=O)CC3)c(C(F)(F)F)c2)cc1C#Cc1cnc2[nH]ncc2c1` (stereo not drawn) [7b, 3-((1H-Pyrazolo[3,4-b]pyridin-5-yl)ethynyl)-N-(4-((4-(2-(2-(3-((2-(2,6-dioxopiperidin-3-yl)-1-oxoisoindolin-4-yl)amino)-3-oxopropoxy)ethoxy)ethyl)piperazin-1-yl)methyl)-3-(trifluoromethyl)phenyl)-4-methylbenzamide], for which the IC50 in experiment [1] (Homo sapiens, K562, 72 h) amounted to 4 ± 0.6 nM; in experiment [2] (Mus musculus, BaF3, 72 h), 65.3 ± 30.2 nM; in experiment [4] (Mus musculus, BaF3, 72 h), 287 ± 23 nM. Moreover, in experiment [3], the “DR … (%) 100 nmol/L” value is given as −9.18%. Also, the “DR … (%) 300 nmol/L” value in experiment [3] is −4.21%.

On to `Cc1ccc(C(=O)Nc2ccc(CN3CCN(CCOCCOCCOc4cccc5c4C(=O)N(C4CCC(=O)NC4=O)C5=O)CC3)c(C(F)(F)F)c2)cc1C#Cc1cnc2[nH]ncc2c1` (stereo not drawn) [7c, 3-((1H-Pyrazolo[3,4-b]pyridin-5-yl)ethynyl)-N-(4-((4-(2-(2-(2-((2-(2,6-dioxopiperidin-3-yl)-1,3-dioxoisoindolin-4-yl)oxy)ethoxy)ethoxy)ethyl)piperazin-1-yl)methyl)-3-(trifluoromethyl)phenyl)-4-methylbenzamide], for which the IC50 came out at 3.2 ± 0.1 nM in experiment [1] (Homo sapiens, K562, 72 h); 22.4 ± 10.2 nM in experiment [2] (Mus musculus, BaF3, 72 h); 212 ± 101 nM in experiment [4] (Mus musculus, BaF3, 72 h). For the same molecule, the “DR … (%) 100 nmol/L” value in experiment [3] was −15.62%. In addition, the “DR … (%) 300 nmol/L” value in experiment [3] came to 9.98%.

With `Cc1ccc(C(=O)Nc2ccc(CN3CCN(CCOCCOCCC(=O)N[C@H](C(=O)C4C[C@H](O)C[C@H]4C(=O)NCc4ccc(-c5scnc5C)cc4)C(C)(C)C)CC3)c(C(F)(F)F)c2)cc1C#Cc1cnc2[nH]ncc2c1` (stereo partly drawn) [7d, 3-((1H-Pyrazolo[3,4-b]pyridin-5-yl)ethynyl)-N-(4-((4-(2-(2-(3-(((2S)-1-((2R,4S)-4-hydroxy-2-((4-(4-methylthiazol-5-yl)benzyl)carbamoyl)cyclopentyl)-3,3-dimethyl-1-oxobutan-2-yl)amino)-3-oxopropoxy)ethoxy)ethyl)piperazin-1-yl)methyl)-3-(trifluoromethyl)phenyl)-4-methylbenzamide], the IC50 in experiment [1] (Homo sapiens, K562, 72 h) worked out at 31 ± 0.1 nM; in experiment [2] (Mus musculus, BaF3, 72 h) it was 337 ± 6.1 nM; in experiment [4] (Mus musculus, BaF3, 72 h) it was 981 ± 24.9 nM. Besides, the “DR … (%) 100 nmol/L” value in experiment [3] was −18.26%. Moreover, in experiment [3], the “DR … (%) 300 nmol/L” value is listed as −10.51%.

With `Cc1ccc(C(=O)Nc2ccc(CN3CCN(CCOCCOCCNC(=O)[C@H](CC(C)C)NC(=O)[C@@H](O)[C@H](N)Cc4ccccc4)CC3)c(C(F)(F)F)c2)cc1C#Cc1cnc2[nH]ncc2c1` [7e, 3-((1H-Pyrazolo[3,4-b]pyridin-5-yl)ethynyl)-N-(4-((4-((11S,14S,15R)-15-amino-14-hydroxy-11-isobutyl-10,13-dioxo-16-phenyl-3,6-dioxa-9,12-diazahexadecyl)piperazin-1-yl)methyl)-3-(trifluoromethyl)phenyl)-4-methylbenzamide], the IC50 is 58.6 ± 11.4 nM in experiment [1] (Homo sapiens, K562, 72 h); 240 ± 75.4 nM in experiment [2] (Mus musculus, BaF3, 72 h); 2310 ± 424 nM in experiment [4] (Mus musculus, BaF3, 72 h). Moreover, the “DR … (%) 100 nmol/L” value in experiment [3] is on record as −14.92%. Besides, in experiment [3], the “DR … (%) 300 nmol/L” value came to 11.17%.

As for `Cc1ccc(C(=O)Nc2ccc(CN3CCN(CCOCCOCCC(=O)NC45CC6CC(CC(C6)C4)C5)CC3)c(C(F)(F)F)c2)cc1C#Cc1cnc2[nH]ncc2c1` [7f, 3-((1H-Pyrazolo[3,4-b]pyridin-5-yl)ethynyl)-N-(4-((4-(2-(2-(3-(adamantan-1-ylamino)-3-oxopropoxy)ethoxy)ethyl)piperazin-1-yl)methyl)-3-(trifluoromethyl)phenyl)-4-methylbenzamide], the IC50 in experiment [1] (Homo sapiens, K562, 72 h) was more than 10000 nM; in experiment [2] (Mus musculus, BaF3, 72 h) it was more than 10000 nM; in experiment [4] (Mus musculus, BaF3, 72 h), more than 10000 nM. In addition, in experiment [3], the “DR … (%) 100 nmol/L” value is −5.26%. The “DR … (%) 300 nmol/L” value in experiment [3] worked out at 11.72%.

On to `Cc1ccc(C(=O)Nc2ccc(CN3CCN(CCOCCC(=O)Nc4cccc5c4C(=O)N(C4CCC(=O)NC4=O)C5=O)CC3)c(C(F)(F)F)c2)cc1C#Cc1cnc2[nH]ncc2c1` (stereo not drawn) [7g, 3-((1H-Pyrazolo[3,4-b]pyridin-5-yl)ethynyl)-N-(4-((4-(2-(3-((2-(2,6-dioxopiperidin-3-yl)-1,3-dioxoisoindolin-4-yl)amino)-3-oxopropoxy)ethyl)piperazin-1-yl)methyl)-3-(trifluoromethyl)phenyl)-4-methylbenzamide], for which the IC50 in experiment [1] (Homo sapiens, K562, 72 h) is 3.5 ± 0.5 nM; in experiment [2] (Mus musculus, BaF3, 72 h), 20.7 ± 2.4 nM; in experiment [4] (Mus musculus, BaF3, 72 h), 67.5 ± 3.2 nM. Further, in experiment [3], the “DR … (%) 100 nmol/L” value is given as −11.43%. Further, the “DR … (%) 300 nmol/L” value in experiment [3] was 28.39%.

Consider `Cc1ccc(C(=O)Nc2ccc(CN3CCN(CCOCCOCCOCCOCCC(=O)Nc4cccc5c4C(=O)N(C4CCC(=O)NC4=O)C5=O)CC3)c(C(F)(F)F)c2)cc1C#Cc1cnc2[nH]ncc2c1` (stereo not drawn) [7i, 1-(4-(4-(3-((1H-Pyrazolo[3,4-b]pyridin-5-yl)ethynyl)-4-methylbenzamido)-2-(trifluoromethyl)benzyl)piperazin-1-yl)-N-(2-(2,6-dioxopiperidin-3-yl)-1,3-dioxoisoindolin-4-yl)-3,6,9,12-tetraoxapentadecan-15-amide], for which the IC50 in experiment [1] (Homo sapiens, K562, 72 h) amounted to 11.4 ± 7.3 nM; in experiment [2] (Mus musculus, BaF3, 72 h) it was 19.9 ± 4.2 nM; in experiment [4] (Mus musculus, BaF3, 72 h), 95.4 ± 37.4 nM. Besides, the “DR … (%) 100 nmol/L” value in experiment [3] is listed as −22.44%. The “DR … (%) 300 nmol/L” value in experiment [3] is recorded as −19.45%.

For `Cc1ccc(C(=O)Nc2ccc(CN3CCN(CCOCCOCCOCCOCCOCCC(=O)Nc4cccc5c4C(=O)N(C4CCC(=O)NC4=O)C5=O)CC3)c(C(F)(F)F)c2)cc1C#Cc1cnc2[nH]ncc2c1` (stereo not drawn) [7j, 1-(4-(4-(3-((1H-Pyrazolo[3,4-b]pyridin-5-yl)ethynyl)-4-methylbenzamido)-2-(trifluoromethyl)benzyl)piperazin-1-yl)-N-(2-(2,6-dioxopiperidin-3-yl)-1,3-dioxoisoindolin-4-yl)-3,6,9,12,15-pentaoxaoctadecan-18-amide], the IC50 in experiment [1] (Homo sapiens, K562, 72 h) is 2.8 ± 0.4 nM; in experiment [2] (Mus musculus, BaF3, 72 h), 14.3 ± 0.3 nM; in experiment [4] (Mus musculus, BaF3, 72 h) it was 60.1 ± 0.3 nM. The “DR … (%) 100 nmol/L” value in experiment [3] is reported as −23.27%. Besides, the “DR … (%) 300 nmol/L” value in experiment [3] is given as 21.17%.

As for `Cc1ccc(C(=O)Nc2ccc(CN3CCN(CCOCCOCCOCCOCCOCCOCCC(=O)Nc4cccc5c4C(=O)N(C4CCC(=O)NC4=O)C5=O)CC3)c(C(F)(F)F)c2)cc1C#Cc1cnc2[nH]ncc2c1` (stereo not drawn) [7k, 1-(4-(4-(3-((1H-Pyrazolo[3,4-b]pyridin-5-yl)ethynyl)-4-methylbenzamido)-2-(trifluoromethyl)benzyl)piperazin-1-yl)-N-(2-(2,6-dioxopiperidin-3-yl)-1,3-dioxoisoindolin-4-yl)-3,6,9,12,15,18-hexaoxahenicosan-21-amide], the IC50 in experiment [1] (Homo sapiens, K562, 72 h) was found to be 10.5 ± 0.5 nM; in experiment [2] (Mus musculus, BaF3, 72 h) it was 107 ± 24.9 nM; in experiment [4] (Mus musculus, BaF3, 72 h), 306 ± 69.3 nM. The “DR … (%) 100 nmol/L” value in experiment [3] was determined as 19.38%. Also, the “DR … (%) 300 nmol/L” value in experiment [3] is on record as 25.53%.

With `Cc1ccc(C(=O)Nc2ccc(CN3CCN(CCC(=O)Nc4cccc5c4C(=O)N(C4CCC(=O)NC4=O)C5=O)CC3)c(C(F)(F)F)c2)cc1C#Cc1cnc2[nH]ncc2c1` (stereo not drawn) [7l, 3-((1H-Pyrazolo[3,4-b]pyridin-5-yl)ethynyl)-N-(4-((4-(3-((2-(2,6-dioxopiperidin-3-yl)-1,3-dioxoisoindolin-4-yl)amino)-3-oxopropyl)piperazin-1-yl)methyl)-3-(trifluoromethyl)phenyl)-4-methylbenzamide], the IC50 in experiment [1] (Homo sapiens, K562, 72 h) was 2.1 ± 0.9 nM; in experiment [2] (Mus musculus, BaF3, 72 h), 5.4 ± 0.8 nM; in experiment [4] (Mus musculus, BaF3, 72 h), 65.8 ± 28.8 nM. The “DR … (%) 100 nmol/L” value in experiment [3] is −30.35%. For the same molecule, the “DR … (%) 300 nmol/L” value in experiment [3] stood at 37.19%.

In the case of `Cc1ccc(C(=O)Nc2ccc(CN3CCN(CCCCC(=O)Nc4cccc5c4C(=O)N(C4CCC(=O)NC4=O)C5=O)CC3)c(C(F)(F)F)c2)cc1C#Cc1cnc2[nH]ncc2c1` (stereo not drawn) [7m, 3-((1H-Pyrazolo[3,4-b]pyridin-5-yl)ethynyl)-N-(4-((4-(5-((2-(2,6-dioxopiperidin-3-yl)-1,3-dioxoisoindolin-4-yl)amino)-5-oxopentyl)piperazin-1-yl)methyl)-3-(trifluoromethyl)phenyl)-4-methylbenzamide], the IC50 worked out at 3 ± 1.2 nM in experiment [1] (Homo sapiens, K562, 72 h); 4.3 ± 0.1 nM in experiment [2] (Mus musculus, BaF3, 72 h); 25 ± 10.4 nM in experiment [4] (Mus musculus, BaF3, 72 h). Besides, the “DR … (%) 100 nmol/L” value in experiment [3] was 49.84%. The “DR … (%) 300 nmol/L” value in experiment [3] was found to be 48.67%.
